A short description of assay [1]: nonspecific flux increase, KCNQ1-free cells – parental CHO cells, counter-screen for KCNQ1 potentiator project (AID 493006;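 active = duplicate-averaged activation above buffer control mean plus 5 SD of those controls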;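 as to activation: fluorescence ratio of max minus min over baseline after K+ and Tl+ depolarization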). The settings on record: parental CHO-K1 cells, FluxOR thallium flux, at 10 µM; active compounds read high. The procedure, abridged: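 Material: parental CHO-K1 cells, FluxOR dye-loaded; Also added: Potassium/thallium depolarization pulse; Schedule: overnight 37 °C plating, 90 min dye, 20 min dark compound; Signal: kinetic FluxOR fluorescence, 10 s baseline, 110 s after stimulus.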
For orientation: The purpose of a counterscreen is to sort out artefacts and off-target activity.

Assay [2] deals with Potassium voltage-gated channel subfamily KQT member 1 (Homo sapiens) (UniProt P51787). In words: enhancement of KCNQ1 channel thallium flux – FluxOR thallium flux, CHO cells, duplicates, confirmation (AID 493007;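 active = potentiation averaged over duplicate wells exceeding buffer-only control mean by more than 3 SD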;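 as to outcome: cells depolarized by a potassium plus thallium sulfate stimulus after compound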). The note with it: KCNQ1 cell line, FluxOR thallium flux fluorescence, at 10 µM; active compounds read high, % of reference activator effect, buffer zero. The procedure, abridged: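 System: KCNQ1-expressing CHO cell line; technique: kinetic thallium influx fluorescence with FluxOR dye, 10 s baseline, 110 s post-stimulus; timing: dye 90 min then compound 20 min, both at room temperature; controls: buffer-only wells as 0% and R-L3 activator as 100%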

Assay [3] deals with Potassium voltage-gated channel subfamily KQT member 2 (Rattus norvegicus) (UniProt O88943). In words: KCNQ2 thallium flux enhancement – KCNQ2-CHO-K1 cells, selectivity assay for KCNQ1 potentiator project (AID 493009).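 Also: assay conditions were tuned for KCNQ1 rather than KCNQ2 modulators; signal is max minus min fluorescence divided by baseline after thallium stimulus.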 The settings on record: FluxOR thallium flux fluorescence, at 10 µM; active compounds read high, scaled: buffer 0, activator control 100.
Assay [4] has as its target Potassium voltage-gated channel subfamily KQT member 1 (Homo sapiens) (UniProt P51787). The experiment in a line: KCNQ1 activators by electrophysiology – IonWorks patch clamp, KCNQ1-CHO cells, orthogonal assay for KCNQ1 potentiator project, confirmation (AID 493184;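 active = current rise at least 3 SD above the untreated control mean in each of two repeat wells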). The note with it: automated patch clamp current, at 10 µM; active compounds read high. The procedure, abridged: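 Test system: KCNQ1-expressing CHO cells. Medium: pH 7.4 external bath. Probe or stimulus: voltage step from -90 mV holding to +40 mV, 2,000 ms. Compound: 10 µM final, single point. Detection: automated perforated-patch electrophysiology. Read-out: percent current increase versus pre-compound level. Repeats: two replicates.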

Molecules are shown by their SMILES. The source made the active and inactive calls.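 The calls were made as follows, unless noted: active = mean duplicate potentiation above the buffer control mean plus 5 SD of buffer wells; inactive = the rest.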

Chain of Potassium voltage-gated channel subfamily KQT member 2 (Rattus norvegicus) (O88943 whole entry, looked up): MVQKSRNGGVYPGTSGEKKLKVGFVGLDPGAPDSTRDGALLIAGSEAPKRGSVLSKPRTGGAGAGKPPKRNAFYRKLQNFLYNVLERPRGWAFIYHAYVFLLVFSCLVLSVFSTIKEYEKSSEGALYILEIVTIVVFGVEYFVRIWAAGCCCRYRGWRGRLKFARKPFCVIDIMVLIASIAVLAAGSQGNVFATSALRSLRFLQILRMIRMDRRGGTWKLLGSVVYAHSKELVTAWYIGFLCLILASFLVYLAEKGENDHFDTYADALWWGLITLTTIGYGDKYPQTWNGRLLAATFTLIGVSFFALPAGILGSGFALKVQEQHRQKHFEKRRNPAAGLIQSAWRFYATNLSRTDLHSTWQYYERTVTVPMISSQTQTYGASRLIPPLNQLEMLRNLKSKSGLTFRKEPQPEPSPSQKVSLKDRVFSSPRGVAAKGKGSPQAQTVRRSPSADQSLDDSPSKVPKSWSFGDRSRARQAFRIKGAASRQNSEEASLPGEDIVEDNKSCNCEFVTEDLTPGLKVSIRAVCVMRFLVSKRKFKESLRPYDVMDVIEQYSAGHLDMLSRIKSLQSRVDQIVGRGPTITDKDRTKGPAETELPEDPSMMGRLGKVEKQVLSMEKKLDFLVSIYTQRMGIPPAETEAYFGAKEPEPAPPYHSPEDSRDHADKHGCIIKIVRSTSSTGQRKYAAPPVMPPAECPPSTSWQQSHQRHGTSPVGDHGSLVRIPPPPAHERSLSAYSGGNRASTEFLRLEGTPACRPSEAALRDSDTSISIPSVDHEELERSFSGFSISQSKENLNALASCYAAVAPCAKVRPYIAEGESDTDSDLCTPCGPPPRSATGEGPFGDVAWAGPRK
Chain of Potassium voltage-gated channel subfamily KQT member 1 (Homo sapiens) (P51787 whole entry, looked up): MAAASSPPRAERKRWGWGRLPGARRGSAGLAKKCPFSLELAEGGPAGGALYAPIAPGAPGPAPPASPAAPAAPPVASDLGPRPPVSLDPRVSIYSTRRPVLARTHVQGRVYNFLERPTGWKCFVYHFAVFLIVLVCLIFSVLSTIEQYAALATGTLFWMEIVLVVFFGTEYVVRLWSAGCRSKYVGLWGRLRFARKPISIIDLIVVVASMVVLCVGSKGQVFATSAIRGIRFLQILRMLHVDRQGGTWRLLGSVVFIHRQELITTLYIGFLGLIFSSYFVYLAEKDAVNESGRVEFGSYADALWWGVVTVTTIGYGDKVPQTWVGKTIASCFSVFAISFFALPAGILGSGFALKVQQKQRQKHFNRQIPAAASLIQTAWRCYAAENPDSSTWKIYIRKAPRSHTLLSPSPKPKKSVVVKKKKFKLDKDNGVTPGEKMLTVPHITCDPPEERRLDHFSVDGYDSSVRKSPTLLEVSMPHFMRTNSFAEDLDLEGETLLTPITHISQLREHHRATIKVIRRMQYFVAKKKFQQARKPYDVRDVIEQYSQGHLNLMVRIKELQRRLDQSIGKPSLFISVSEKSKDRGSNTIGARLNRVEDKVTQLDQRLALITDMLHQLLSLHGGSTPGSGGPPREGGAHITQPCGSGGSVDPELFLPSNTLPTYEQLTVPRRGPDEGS

In the case of `O=c1c2cc(NC(=S)NCCCN3CCC(Cc4ccccc4)CC3)ccc2nc2n1CCCCC2`, the outcome in assay [1], in assay [2], in assay [3] and in assay [4] was inactive.

For the compound `Cc1ccc(-c2csc(=S)[nH]2)cc1`, in assay [1], the activation was 628% (active). Also, the potentiation in assay [2] is 189% (active); in assay [3], 643% (active). Moreover, the result in assay [4] was inactive.

With `Cc1cccc(NC(=S)N/N=C(\c2ccccc2)C(C)C)c1`, the outcome in assay [1] and in assay [4] was inactive. For the same compound, the potentiation in assay [2] was 32% (active); in assay [3] it was 152% (active).

On to `C=CCNC(=S)Nc1sc2c(c1C(=O)OCC)CC(C(C)C)OC2` (stereo not given), for which, in assay [1], the activation is 268% (active). Further, the figures for the potentiation in assay [2] and in assay [3] were 132% (active) and 246% (active), respectively. The outcome in assay [4] was inactive.

In the case of `COC(=O)c1cnn(-c2ccc(Cl)cc2)c1/C=N/NC(N)=S`, the outcome in assay [1], in assay [2], in assay [3] and in assay [4] was inactive.

Consider `CCOC(=O)Cc1csc(NC(=O)CSc2nnnn2-c2ccc(C)cc2C)n1`, for which the result in assay [1], in assay [2], in assay [3] and in assay [4] was inactive.

`CCOc1ccc(N=Nc2ccc(O)c3ncccc23)cc1`: the result in assay [1], in assay [3] and in assay [4] was inactive. In assay [2], the potentiation was 17.5% (active).

Regarding `Fc1ccc2nc(Nc3nc4c(F)cccc4s3)sc2c1`, the activation in assay [1] was 144% (active). For the same compound, the potentiation in assay [2] was 69.5% (active); in assay [3] it was 180% (active). Besides, the result in assay [4] was inactive.

With `Cc1ccc(C(=O)Nc2nc3ccccc3c(=O)s2)cc1`, in assay [1], the activation is 186% (active). In addition, the potentiation is 35.5% (active) in assay [2] and 216% (active) in assay [3]. In addition, in assay [4], the outcome was inactive.

Take `CCOc1ccccc1NC(=O)CCC(=O)Nc1ccccc1OCC`: the outcome in assay [1], in assay [2], in assay [3] and in assay [4] was inactive.

As for `CSc1nccc(-c2nn(-c3ccc(C)cc3)ccc2=O)n1`, the outcome in assay [1], in assay [2], in assay [3] and in assay [4] was inactive.

Regarding `O=C1N(Cc2ccc(F)cc2)CCN1c1ccc(F)cc1`, the activation in assay [1] was 149% (active). Besides, the potentiation in assay [2] was 22% (active); in assay [3] it was 144% (active). In addition, in assay [4], the outcome was inactive.

For the compound `COc1ccc(C2NC(c3ccc(OC)c(OC)c3OC)C(C)C(=O)C2C)c(OC)c1OC` (stereo not given), the result in assay [1], in assay [2], in assay [3] and in assay [4] was inactive.

In the case of `CC(/C=C1\SC(=S)N(NS(=O)(=O)c2ccccc2)C1=O)=C\c1ccccc1`, the activation in assay [1] was 304% (active). Besides, the potentiation is 157% (active) in assay [2] and 318% (active) in assay [3]. Also, in assay [4], the outcome was inactive.

As to `Cc1ccc(C2c3c(-c4ccccc4O)n[nH]c3C(=O)N2Cc2ccncc2)cc1` (stereo not given), the outcome in assay [1], in assay [2], in assay [3] and in assay [4] was inactive.

In the case of `COc1ccc(Cc2nnc(NC(=O)C3CC(=O)N(c4ccccc4)C3)s2)cc1OC` (stereo not given), the result in assay [1], in assay [2], in assay [3] and in assay [4] was inactive.

As to `CSc1ccc(NC(=O)CC(C)=O)cc1`, the outcome in assay [1], in assay [2], in assay [3] and in assay [4] was inactive.

For the compound `CCCCNC(=S)NNC(=O)c1nn(C)c(C)c1Cl`, the outcome in assay [1], in assay [2], in assay [3] and in assay [4] was inactive.

On to `CCOc1ccc(C(=O)NC(=S)N(Cc2ccccc2)Cc2ccccc2)cc1`, for which, in assay [1], the activation was 395% (active). Further, the results for the potentiation in assay [2] and in assay [3] were 296% (active) and 522% (active), respectively. Also, in assay [4], the outcome was inactive.

Take `Cc1cccc(NC(=O)CSc2ccc3nnc(-c4cccnc4)n3n2)c1`: the outcome in assay [1], in assay [2], in assay [3] and in assay [4] was inactive.

Turning to `CCOC(=O)C1=C(O)c2ccccc2C(=O)/C1=C\c1ccc(CC)cc1`, the activation in assay [1] was 177% (active). Further, the potentiation was 114% (active) in assay [2] and 156% (active) in assay [3]. Also, the result in assay [4] was inactive.

Regarding `Cn1ncc([N+](=O)[O-])c1C(=O)N/N=C/c1ccc(F)cc1`, the outcome in assay [1], in assay [2], in assay [3] and in assay [4] was inactive.

For `CC(Oc1ccc(Cl)cc1Cl)C(=O)NC(=S)N1CCc2ccccc21` (stereo not given), the activation in assay [1] is 151% (active). In addition, the values for the potentiation in assay [2] and in assay [3] were 120% (active) and 172% (active), respectively. Further, in assay [4], the result was inactive.

As for `CCOC(=O)NC(=S)Nc1ccc(C(C)(C)C)cc1`, the outcome in assay [1], in assay [3] and in assay [4] was inactive. Further, in assay [2], the potentiation is 20% (active).

In the case of `COc1ccc(CCNC(=O)CC(=O)N/N=C/c2ccc(Br)cc2)cc1OC`, the result in assay [1], in assay [2], in assay [3] and in assay [4] was inactive.

As to `Cn1nnnc1SCC(=O)NCc1ccc2c(c1)OCO2`, the result in assay [1], in assay [2], in assay [3] and in assay [4] was inactive.

In the case of `Cc1cccc(NC(=O)C(=O)NNC(=O)c2ccc(C(C)(C)C)cc2)c1`, the activation in assay [1] is 485% (active). Moreover, the potentiation in assay [2] was 179% (active); in assay [3], 483% (active). In addition, in assay [4], the result was inactive.

As to `CCCCn1c(=S)[nH]c2ccccc2c1=O`, in assay [1], the activation is 160% (active). In addition, the potentiation was 50.5% (active) in assay [2] and 187% (active) in assay [3]. Besides, the result in assay [4] was inactive.

With `Cc1cc(/C=N\NC(=O)CC(=O)NC2CCCCC2)c(C)n1-c1cccc(Cl)c1Cl`, the outcome in assay [1], in assay [2] and in assay [4] was inactive. Further, the potentiation in assay [3] is 153% (active).

For the compound `COc1ccc(NC(=O)CC2C(=O)NCCN2C(=O)Nc2ccc(C(F)(F)F)cc2)cc1` (stereo not given), the result in assay [1], in assay [2], in assay [3] and in assay [4] was inactive.

Values taken from PubChem BioAssay.
